Bioassay records: PubChem BioAssay, The Scripps Research Institute Molecular Screening Center
Only some compounds are listed: those with a hit (about 4.6% of all), similar ones and a draw of the others.
GPR7 antag: blocks human GPR7 receptor signaling. P48145. GPR7-expressing cells, fluorescence antagonist assay. inhibition, % at 4.4 µM. hit rate 1.1% among 290,000; in the data active means inhibition above about 16%, passing the limit was not always enough;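 further: cells stimulated with the agonist NPW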
Target sequence (P48145 whole entry, looked up): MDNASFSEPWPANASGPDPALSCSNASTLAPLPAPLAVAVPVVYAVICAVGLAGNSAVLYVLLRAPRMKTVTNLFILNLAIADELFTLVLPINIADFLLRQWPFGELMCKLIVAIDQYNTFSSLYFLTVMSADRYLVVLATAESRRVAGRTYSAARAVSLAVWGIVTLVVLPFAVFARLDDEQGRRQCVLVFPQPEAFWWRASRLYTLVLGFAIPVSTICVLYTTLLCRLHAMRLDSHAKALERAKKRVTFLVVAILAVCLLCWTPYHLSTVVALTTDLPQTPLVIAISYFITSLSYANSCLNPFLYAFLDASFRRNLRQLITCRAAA
CHO parental Ca: counter-screen for OX1R antagonists: effect in parental CHO cells; hit rate 0.63% among 330,000; inhibition, % at 5.6 µM; AID 463079; parental CHO-K1, ATP-induced calcium, Fluo-8 fluorescence;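 active means inhibition above that plate's mean sample inhibition plus 3 SD, cut at about 26% in these data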
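Assay system: untransfected parental CHO cell line. Also added: ATP agonist challenge. Dosing: one dose, 5.6 µM nominal. Measured by: Fluo-8 fluorescence. Read-out: % inhibition. Benchmarks: ATP wells versus no-ATP DMSO wells. Repeats: no replicates.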
OX1R antag-1: antagonists of human orexin 1 receptor (OX1R) | O43613 | OX1R-expressing cells, FRET antagonist read-out | inhibition, % at 6.6 µM | hit rate 1.8% among 330,000; in the data active means inhibition mostly above about 38%, no sharp cut-off; inactive means mostly below about 40%
TAAR1 ag: agonists of human TAAR1; CHO RD-HGA16 TAAR1, Fluo-8 calcium fluorescence; vehicle wells 0%, saturating PEA agonist 100%; activation, % at 3 µM; hit rate 0.99% among 360,000; AID 624467;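 active means activation above the mean activation of all test compounds in the run plus 3 SD, cut at about 38% in these data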
Target sequence (Q96RJ0 whole entry, looked up): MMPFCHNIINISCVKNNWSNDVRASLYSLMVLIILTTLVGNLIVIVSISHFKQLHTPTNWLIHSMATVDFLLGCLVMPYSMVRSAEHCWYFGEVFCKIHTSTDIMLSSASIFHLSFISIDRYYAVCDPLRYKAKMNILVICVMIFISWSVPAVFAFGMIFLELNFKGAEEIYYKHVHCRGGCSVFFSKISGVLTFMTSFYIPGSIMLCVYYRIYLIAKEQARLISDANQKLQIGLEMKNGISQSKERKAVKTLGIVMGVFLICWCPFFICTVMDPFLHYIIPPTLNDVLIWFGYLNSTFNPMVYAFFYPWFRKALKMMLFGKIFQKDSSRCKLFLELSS
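test system = CHO RD-HGA16 cells carrying human TAAR1 plus Gα16 | schedule = 17-24 h seeding, 75 min 37 °C dye, 30 min RT | compound dosing = 3 µM single concentration | control set = DMSO and PEA EC100 | replicates = n 1 | signal = Fluo-8 fluorescence, 5 s baseline then 140 s kinetic read | measure = percent activation vs PEA EC100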
TAAR1 antag: human TAAR1 antagonism; CHO RD-HGA16 TAAR1, Fluo-8 calcium fluorescence, antagonist; inhibition, % at 3 µM; hit rate 1.5% among 360,000;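 active means inhibition above a per-plate cutoff, the mean inhibition of test compounds on that plate plus 3 SD, cut at about 49% in these data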
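test system = CHO RD-HGA16 cells bearing hTAAR1 | replication = singlicate | controls = DMSO-only wells and EC80 β-PEA-stimulated wells | reagent = EC80 β-phenethylamine stimulus | read-out basis = percent inhibition of PEA-evoked calcium signal, max/basal emission ratio | schedule = seeding 17-24 h prior, 75-min 37 °C, 30-min RT dye loading | signal = kinetic Fluo-8 calcium fluorescence measurement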
OX1R antag-2: human HCRTR1 antagonism; O43613; CHO/OX1R cells, Fluo-8 calcium fluorescence, orexin A; inhibition, % at 5 µM; hit rate 0.43% among 330,000; AID 434989;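 active means inhibition above its plate's threshold, mean inhibition of all tested compounds on the plate plus 3 SD, cut at about 37% in these data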
Hits are given with their value; . = inactive; / = no result given.

SMILES	GPR7 antag	CHO parental Ca	OX1R antag-1	TAAR1 ag	TAAR1 antag	OX1R antag-2
S=C(Nc1ccccc1)N1CCC(C2CCN(C(=S)Nc3ccccc3)CC2)CC1	19	.	.	/	/	.
C/C(=N\NC(=O)C1CC1)c1ccc(OC(F)F)cc1OC(F)F	.	.	.	.	.	.
CCS(=O)(=O)Nc1cccc(-c2ccc3nnc(-c4cccnc4)n3n2)c1	.	.	35	.	.	.
CCOC(=O)C1CCCN(C(=S)Nc2ccc(S(=O)(=O)N3CCOCC3)cc2)C1 (stereo unspecified)	/	.	.	46.3	.	.
CC1(c2ccccc2Cl)NC(=O)N(CC(=O)Nc2ccccc2OC(F)F)C1=O (stereo unspecified)	.	.	43.1	.	.	.
Cc1ccc(NC(=O)C(C)c2ccc(-c3ccccc3)c(F)c2)cc1 (stereo unspecified)	.	.	.	.	55	.
CC(C)(C)C(=O)/C=c1\s/c(=C\c2ccc(-c3ccc([N+](=O)[O-])cc3)o2)c(=O)n1CC(=O)NC(N)=O	.	64	.	53	59	71
CC(C)=CCCC(C)c1cc(C(=O)NCCc2ccc(O)cc2)c(N)s1 (stereo unspecified)	/	/	/	40	.	/
CCc1ccc(NC(=O)c2cc3c(C)nc4ccccc4c3o2)cc1	.	.	60	.	.	.
COc1ccc(NC(=O)CN(C)C(=O)c2cccc(S(=O)(=O)N3CCN(C)CC3)c2)cc1	/	.	.	.	.	.
Cc1csc(NC(=O)c2ccc(OCC3CCCO3)cc2)n1 (stereo unspecified)	.	.	.	.	.	.
Cc1onc(-c2ccccc2)c1C(=O)NN=Cc1cc(Cl)cc(Cl)c1O	/	/	/	.	.	/
Cc1ccc(Nc2ccc([N+](=O)[O-])nc2[N+](=O)[O-])cc1	.	.	62	.	.	.
CCOC(=O)c1c(C)[nH]c(C)c1C(=O)COC(=O)/C=C/c1cccc(Cl)c1	.	.	.	.	.	.
O=C1N=c2ccccc2=C1c1sc(Nc2cccc(O)c2)nc1O	.	.	54	.	.	.
Cc1cccc(C)c1-n1nnnc1C1(C)CCC(=O)N1CCCN1CCOCC1 (stereo unspecified)	/	/	/	.	.	/
O=C(Nc1cnn(Cc2ccc(F)cc2)c1)c1cc(-c2cccs2)on1	.	.	.	/	/	.
Cc1cc(=O)oc2c(CN3CCCC3)c(O)ccc12	.	.	.	.	.	.
O=C(CCN1C(=O)/C(=C\c2ccccc2)SC1=S)NNC(=O)c1ccccc1O	.	.	64	.	.	.
Cc1ccc2nc(-c3cccc(Br)c3)c(Cc3ccsc3)n2c1	/	/	/	.	.	/
COc1ccc(C(C(=O)NC2CCCC2)N(C(=O)c2ccco2)c2ccccc2OC)cc1 (stereo unspecified)	.	.	.	.	.	.
O=C(CCCN1C(=O)/C(=C\c2ccccc2)SC1=S)N1CCOCC1	/	33	.	.	.	46
COCc1[nH]nc2c1C(c1cc(OC)c(O)c(OC)c1)C(C#N)=C(N)O2 (stereo unspecified)	.	.	75.9	.	.	.
NC(=O)C[C@@H]1NC(=O)c2cc([N+](=O)[O-])cc(F)c2NCCCC[C@@H](C(N)=O)NC(=O)[C@H](CO)NC1=O	.	/	/	.	.	/
CCCCCCn1c(=O)n2n(c1=O)C[C@]1(OC(=O)Nc3c(C)noc3C)CN(S(=O)(=O)c3ccc(C)cc3)C[C@]1(O)C2	/	/	/	.	.	/
SMILES	GPR7 antag	CHO parental Ca	OX1R antag-1	TAAR1 ag	TAAR1 antag	OX1R antag-2
O=C(CN1CCN(S(=O)(=O)N2CCCCC2)CC1)Nc1ccc(Cl)c(Cl)c1	.	31.8	.	.	.	.
O=C(N/N=C/c1ccc([N+](=O)[O-])o1)C(=O)Nc1ccc(C(=O)O)cc1	.	.	.	.	.	.
CCOC(=O)c1sc(NC(=O)Nc2cccc(Cl)c2)cc1C	.	33.9	47.0	.	.	.
CC(C)Oc1ccc(S(=O)(=O)N2CCOCC2)cc1NC(=O)C(C)Oc1ccc(F)cc1 (stereo unspecified)	/	.	.	.	.	.
O=c1c2ccccc2ncn1CCOCCOc1ccc([N+](=O)[O-])cc1	.	.	.	.	.	.
COC(=O)c1sc(-c2ccc(C(C)(C)C)cc2)cc1NC(=O)CCC(=O)O	.	.	.	.	51	.
CCCCCCCCN1C(=O)[C@@H](CC(=O)N2CCCCC2)C[C@@]2(C(=O)OC)C1=C[C@H](C(C)(C)C)O[C@@H]2C	/	/	/	.	.	/
COCCNC(=O)c1ccc(N2CC3CC(C2)c2cccc(=O)n2C3)c(NC(=O)c2ccccc2Br)c1 (stereo unspecified)	/	/	/	.	.	/
COCCCNC(=O)C[C@@H]1C[C@@]2(C(=O)OC)CCCCC=C2N(Cc2ccc3c(c2)OCO3)C1=O	/	/	/	.	.	/
COCCN(CCOC)c1nc(-c2ccccc2)nc2ccccc12	.	/	/	.	56.2	/
Cc1cc(Cl)ccc1OCC(=O)Nc1ccncc1	.	49.5	.	.	.	.
COc1cc(CCC(=O)OCC(=O)Nc2ccc(F)cc2F)cc(OC)c1OC	.	.	.	.	.	.
COc1cccc2nc3cc(C)c(C)cc3nc12	.	.	68.0	.	.	.
O=C(COC(=O)c1ccccc1C(=O)OCC(=O)NCCc1c[nH]c2ccccc12)NCCc1c[nH]c2ccccc12	/	.	68	.	76	58
N#Cc1cc2nc(O)c(O)nc2cc1[N+](=O)[O-]	/	.	76	.	.	.
COc1ccccc1/C=C/CN1CC(C)OC(C)C1 (stereo unspecified)	.	.	.	.	.	.
NC(=O)c1ccsc1NC(=O)COC(=O)c1cc(=O)[nH]c2ccccc12	/	.	.	.	50	.
CN(CC(=O)NCCc1ccc(S(N)(=O)=O)cc1)S(=O)(=O)c1cccc2nsnc12	.	.	59	.	.	.
NC(=O)C1CCN(C2=C(NS(=O)(=O)c3ccc(Br)cc3)C(=O)c3ccccc3C2=O)CC1	.	.	76.3	.	.	.
CCC1CCCCN1C(=O)CCCOc1ccccc1 (stereo unspecified)	.	.	.	.	.	.
CCOc1cc(OCC)cc(C(=O)N2CCC[C@H]2C(=O)N2CCC[C@H]2C(=O)N[C@H](C)c2ccccc2)c1	/	/	/	.	.	/
Cc1ccc(-c2nn(-c3ccccc3)cc2C(=O)Nc2ccc(C)c(S(=O)(=O)N3CCOCC3)c2)cc1	.	.	.	.	.	.
CN1C[C@H](C(=O)N[C@]2(C)O[C@@]3(O)[C@@H]4CCCN4C(=O)[C@H](Cc4ccccc4)N3C2=O)CC2c3cccc4[nH]cc(c34)C[C@H]21 (stereo partly specified)	/	.	.	.	.	.
COc1ccc(-c2cc(NC(=O)Cc3c(C)[nH]c4ccccc34)ccc2Nc2cccnc2)cc1OC	/	/	/	.	.	/
COc1cc(C(=O)Nc2cccc(NC(=O)c3cccs3)c2)cc(OC)c1OC	.	/	/	.	51	/
C[C@H](O)[C@@H]1CN2CCc3c([nH]c4c(-c5ccccc5)cccc34)[C@@H]2C[C@@H]1N(C)C(=O)Nc1ccccc1	/	/	/	.	.	/
Cc1ccc2c(c1)-c1c(cnn1CC(=O)N(Cc1ccco1)C1CCCCC1)CO2	.	.	52	.	.	.
CC(=O)NC(CC(=O)c1ccc([N+](=O)[O-])cc1)C(Cl)(Cl)Cl (stereo unspecified)	.	.	76	.	.	.
